What all share (settings): stereoisomer not certain
The test system of one experiment is OR2M3 D11N. In outline:
(§1)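 Assay methods differ from source to source, frequently being transient luciferase assays in mammalian cell lines. For each receptor–molecule pair, the label responsive (active) applies when the original authors judged the measured signal statistically different from baseline, and non-responsive (inactive) applies otherwise.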

The test system of a further experiment is OR2M3 I13L A33G M144T. In outline: as §1
Another experiment deals with OR2M3 I13L A33G R266H. In outline:
as §1

For another experiment, the system named is OR2M3 I13L A33G. In outline: as §1
Another experiment has as its system OR2M3 I13L M144T. In outline:
as §1

For the next experiment, the system named is OR2M3 I13L. In outline:
as §1

In a further experiment the test system is OR2M3 I198V. In a few lines: as §1
For the next experiment, the system named is OR2M3 I289N. In a few lines:
as §1

The subject of a further experiment is OR2M3 L63F. In a few lines:
as §1

The next experiment relates to OR2M3 M144T. In outline: as §1
The next experiment deals with OR2M3 M302T. In a few lines:
as §1

The subject of another experiment is OR2M3 R266H. In outline: as §1
In a further experiment the test system is OR2M3 R293S. In outline: as §1
The next experiment deals with OR2M3 V78I. In outline: as §1
A further experiment deals with OR2M3 Y259H. In a few lines:
as §1

A further experiment concerns OR2M5 A156G. In a few lines:
as §1

The next experiment concerns OR2M5 A160V. In outline: as §1
Chain of OR2M5 A160V (as listed by the source, stated change not applied): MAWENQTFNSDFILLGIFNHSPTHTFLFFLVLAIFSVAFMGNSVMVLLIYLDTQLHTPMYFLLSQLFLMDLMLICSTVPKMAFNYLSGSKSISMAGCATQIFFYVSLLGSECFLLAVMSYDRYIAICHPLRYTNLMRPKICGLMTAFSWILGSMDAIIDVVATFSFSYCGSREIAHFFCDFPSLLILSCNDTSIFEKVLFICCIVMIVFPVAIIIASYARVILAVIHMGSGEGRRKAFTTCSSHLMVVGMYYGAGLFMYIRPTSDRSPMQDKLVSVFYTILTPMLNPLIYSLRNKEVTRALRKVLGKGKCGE

Chain of OR2M3 R293S (as listed by the source, stated change not applied): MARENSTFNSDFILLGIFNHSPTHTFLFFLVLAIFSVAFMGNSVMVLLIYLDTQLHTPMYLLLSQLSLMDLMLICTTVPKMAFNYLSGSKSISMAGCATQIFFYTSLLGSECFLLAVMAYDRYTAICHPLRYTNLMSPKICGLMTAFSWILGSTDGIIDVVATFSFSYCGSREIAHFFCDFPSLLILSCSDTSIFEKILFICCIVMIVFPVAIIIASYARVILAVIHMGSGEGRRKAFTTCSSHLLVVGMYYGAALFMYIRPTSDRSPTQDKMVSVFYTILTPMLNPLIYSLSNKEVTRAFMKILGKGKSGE
Chain of OR2M3 I198V (as listed by the source, stated change not applied): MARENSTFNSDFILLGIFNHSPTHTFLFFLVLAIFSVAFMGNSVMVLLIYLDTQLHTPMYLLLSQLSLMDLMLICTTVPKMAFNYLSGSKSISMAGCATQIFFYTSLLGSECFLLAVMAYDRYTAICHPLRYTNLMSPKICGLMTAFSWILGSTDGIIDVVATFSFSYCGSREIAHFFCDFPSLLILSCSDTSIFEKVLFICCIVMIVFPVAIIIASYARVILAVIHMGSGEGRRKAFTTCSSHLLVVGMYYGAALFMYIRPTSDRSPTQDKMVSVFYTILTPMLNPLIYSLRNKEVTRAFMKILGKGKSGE
Chain of OR2M3 Y259H (as listed by the source, stated change not applied): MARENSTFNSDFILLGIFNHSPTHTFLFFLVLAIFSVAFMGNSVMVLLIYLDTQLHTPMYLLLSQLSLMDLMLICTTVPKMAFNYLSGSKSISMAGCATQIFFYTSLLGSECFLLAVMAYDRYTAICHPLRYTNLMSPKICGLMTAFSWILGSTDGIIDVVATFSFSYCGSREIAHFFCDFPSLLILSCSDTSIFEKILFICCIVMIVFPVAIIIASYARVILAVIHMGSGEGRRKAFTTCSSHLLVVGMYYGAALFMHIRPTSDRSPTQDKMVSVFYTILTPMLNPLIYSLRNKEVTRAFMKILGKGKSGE
Chain of OR2M3 D11N (as listed by the source, stated change not applied): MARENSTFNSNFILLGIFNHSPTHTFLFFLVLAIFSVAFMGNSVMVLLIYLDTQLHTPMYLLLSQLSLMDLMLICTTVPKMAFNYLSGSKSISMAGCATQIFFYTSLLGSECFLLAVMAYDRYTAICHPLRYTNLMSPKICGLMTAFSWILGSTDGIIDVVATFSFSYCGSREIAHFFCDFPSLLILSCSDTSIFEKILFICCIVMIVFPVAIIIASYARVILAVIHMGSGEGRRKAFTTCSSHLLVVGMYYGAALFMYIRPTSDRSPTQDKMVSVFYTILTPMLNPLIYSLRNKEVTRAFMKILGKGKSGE
Chain of OR2M3 R266H (as listed by the source, stated change not applied): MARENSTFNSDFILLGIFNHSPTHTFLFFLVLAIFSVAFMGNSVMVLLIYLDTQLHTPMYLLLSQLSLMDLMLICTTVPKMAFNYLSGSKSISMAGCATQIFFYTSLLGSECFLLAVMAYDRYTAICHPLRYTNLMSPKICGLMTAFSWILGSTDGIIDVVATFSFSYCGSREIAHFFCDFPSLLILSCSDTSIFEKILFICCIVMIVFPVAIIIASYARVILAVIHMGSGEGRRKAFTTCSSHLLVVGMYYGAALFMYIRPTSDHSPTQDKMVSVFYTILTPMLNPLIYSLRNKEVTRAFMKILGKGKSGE
Chain of OR2M3 L63F (as listed by the source, stated change not applied): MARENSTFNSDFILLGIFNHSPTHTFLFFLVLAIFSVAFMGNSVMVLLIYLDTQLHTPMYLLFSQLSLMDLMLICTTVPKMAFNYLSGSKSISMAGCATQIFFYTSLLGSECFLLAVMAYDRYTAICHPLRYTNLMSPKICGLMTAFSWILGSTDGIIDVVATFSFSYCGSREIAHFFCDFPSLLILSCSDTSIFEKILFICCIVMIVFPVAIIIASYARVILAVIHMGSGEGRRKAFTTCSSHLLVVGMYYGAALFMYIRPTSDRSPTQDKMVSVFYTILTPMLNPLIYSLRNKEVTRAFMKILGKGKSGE
Chain of OR2M3 M144T (as listed by the source, stated change not applied): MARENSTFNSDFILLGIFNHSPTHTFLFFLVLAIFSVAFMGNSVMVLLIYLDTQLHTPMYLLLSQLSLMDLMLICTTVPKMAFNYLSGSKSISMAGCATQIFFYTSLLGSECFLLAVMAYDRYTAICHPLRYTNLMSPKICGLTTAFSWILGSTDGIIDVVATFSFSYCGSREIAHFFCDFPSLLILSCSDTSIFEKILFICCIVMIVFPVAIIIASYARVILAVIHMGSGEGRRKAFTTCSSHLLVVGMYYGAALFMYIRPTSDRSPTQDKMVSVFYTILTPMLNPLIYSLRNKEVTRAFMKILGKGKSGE
Chain of OR2M5 A156G (as listed by the source, stated change not applied): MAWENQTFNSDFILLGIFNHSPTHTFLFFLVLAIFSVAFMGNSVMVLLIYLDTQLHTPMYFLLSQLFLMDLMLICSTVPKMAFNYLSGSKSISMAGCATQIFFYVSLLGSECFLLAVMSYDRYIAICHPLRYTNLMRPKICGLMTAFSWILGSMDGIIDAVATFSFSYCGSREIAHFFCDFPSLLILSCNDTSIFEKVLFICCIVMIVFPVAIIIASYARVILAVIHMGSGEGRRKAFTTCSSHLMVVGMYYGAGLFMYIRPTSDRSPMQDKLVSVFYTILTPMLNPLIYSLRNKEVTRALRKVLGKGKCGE
Chain of OR2M3 M302T (as listed by the source, stated change not applied): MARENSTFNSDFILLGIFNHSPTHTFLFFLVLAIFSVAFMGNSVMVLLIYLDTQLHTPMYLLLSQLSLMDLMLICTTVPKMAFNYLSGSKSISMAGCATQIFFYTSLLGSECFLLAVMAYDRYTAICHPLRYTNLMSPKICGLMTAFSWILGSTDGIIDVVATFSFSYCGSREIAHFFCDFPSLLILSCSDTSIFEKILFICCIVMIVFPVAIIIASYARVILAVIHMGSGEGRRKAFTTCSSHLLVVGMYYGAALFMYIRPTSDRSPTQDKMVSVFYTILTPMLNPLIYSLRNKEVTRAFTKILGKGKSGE
Chain of OR2M3 I289N (as listed by the source, stated change not applied): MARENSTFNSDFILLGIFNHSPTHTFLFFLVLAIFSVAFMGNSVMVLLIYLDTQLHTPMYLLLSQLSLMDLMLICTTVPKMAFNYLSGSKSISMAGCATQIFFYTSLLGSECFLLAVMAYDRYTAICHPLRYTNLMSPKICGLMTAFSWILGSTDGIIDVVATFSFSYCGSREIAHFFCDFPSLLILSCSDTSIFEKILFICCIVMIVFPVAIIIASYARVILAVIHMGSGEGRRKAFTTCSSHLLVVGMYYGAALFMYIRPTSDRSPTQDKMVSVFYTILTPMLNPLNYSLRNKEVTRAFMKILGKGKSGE
Chain of OR2M3 I13L (as listed by the source, stated change not applied): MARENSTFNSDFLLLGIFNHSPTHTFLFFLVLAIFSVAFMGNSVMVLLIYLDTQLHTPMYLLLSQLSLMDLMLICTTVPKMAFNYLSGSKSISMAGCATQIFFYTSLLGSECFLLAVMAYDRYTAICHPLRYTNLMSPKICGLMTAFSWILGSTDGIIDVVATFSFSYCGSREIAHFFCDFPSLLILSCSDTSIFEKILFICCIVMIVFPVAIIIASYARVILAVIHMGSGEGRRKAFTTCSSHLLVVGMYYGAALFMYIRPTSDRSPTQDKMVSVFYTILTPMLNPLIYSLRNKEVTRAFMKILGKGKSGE
Chain of OR2M3 V78I (as listed by the source, stated change not applied): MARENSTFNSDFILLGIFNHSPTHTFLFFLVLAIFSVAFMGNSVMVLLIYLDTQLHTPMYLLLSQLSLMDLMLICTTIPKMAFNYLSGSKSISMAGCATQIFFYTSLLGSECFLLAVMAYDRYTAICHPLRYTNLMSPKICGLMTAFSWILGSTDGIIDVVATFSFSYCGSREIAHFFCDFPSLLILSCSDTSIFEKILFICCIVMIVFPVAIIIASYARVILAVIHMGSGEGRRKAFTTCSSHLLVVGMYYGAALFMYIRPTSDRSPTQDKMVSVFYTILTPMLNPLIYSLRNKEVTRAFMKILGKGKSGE

On to `CCC(S)C(C)CO` (configuration not stated), for which the “odorant receptor agonist call” value with OR2M3 D11N, with OR2M3 I13L A33G R266H, in the experiment with OR2M3 I13L A33G, in the experiment on OR2M3 I13L M144T, in the experiment on OR2M3 I13L and in the experiment on OR2M3 I198V was “active” throughout. Further, the “odorant receptor agonist call” value in the experiment with OR2M3 M144T, in the experiment on OR2M3 M302T, in the experiment with OR2M3 R266H, in the experiment on OR2M3 R293S and in the experiment with OR2M3 V78I was “active” in each case. The “odorant receptor agonist call” value in the experiment with OR2M3 I13L A33G M144T, in the experiment on OR2M3 I289N, in the experiment with OR2M3 L63F, in the experiment on OR2M3 Y259H, in the experiment on OR2M5 A156G and with OR2M5 A160V was “inactive” throughout.

Source of the values: the M2OR odorant receptor database.
